Screens (PubChem)
HNF4A DNA FP: change in binding of human HNF4 alpha to DNA; hit rate 0.3% among 360,000; activity change, % at 10 µM; HNF4a-FITC DNA binding, fluorescence polarization, 1 h; P41235; AID 1224865; in the data active means activity change above about 30%, passing the limit was not always enough
Rev-erbA mod: modulates human Rev-erb alpha binding to DNA. P20393. Rev-erbα–FITC-DNA binding, fluorescence polarization, 90 min. activity, % at 10 µM. hit rate 0.79% among 370,000. AID 1259318;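 active means activity above about 14%, limit read from the data; passing the limit was not always enough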;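 further: 0% = DMSO wells with 35 nM protein and 100% = DMSO wells with 750 nM protein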
Target sequence (P20393 whole entry, looked up): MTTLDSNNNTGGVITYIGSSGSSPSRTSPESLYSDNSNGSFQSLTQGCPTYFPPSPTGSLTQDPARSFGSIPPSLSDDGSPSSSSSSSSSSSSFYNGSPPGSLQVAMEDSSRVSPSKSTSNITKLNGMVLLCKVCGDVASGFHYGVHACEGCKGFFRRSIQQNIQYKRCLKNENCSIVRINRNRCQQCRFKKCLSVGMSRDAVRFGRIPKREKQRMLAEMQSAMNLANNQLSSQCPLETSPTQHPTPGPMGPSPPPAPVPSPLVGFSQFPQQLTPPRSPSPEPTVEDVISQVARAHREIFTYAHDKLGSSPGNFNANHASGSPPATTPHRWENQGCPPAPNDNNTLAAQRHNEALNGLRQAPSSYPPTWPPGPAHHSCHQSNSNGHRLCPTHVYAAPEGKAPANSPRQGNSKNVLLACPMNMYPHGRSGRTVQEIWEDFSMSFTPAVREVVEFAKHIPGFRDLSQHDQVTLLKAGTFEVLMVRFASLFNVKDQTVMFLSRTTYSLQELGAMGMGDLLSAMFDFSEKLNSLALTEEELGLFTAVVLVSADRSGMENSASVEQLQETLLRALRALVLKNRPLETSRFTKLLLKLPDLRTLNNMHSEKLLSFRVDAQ
aDG glyco up: alpha-DG glycosylation activation; Pro5-aDG cells, alpha-DG glycosylation AlphaScreen (IIH6); 0% Pro5, 100% B10-LARGE cell signal; activation, % at 10 µM; hit rate 0.22% among 360,000; AID 624168;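 active means activation of at least 8% versus controls, or a plate z-score of at least 8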;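 further: Pro5 are CHO cells carrying HIG-tagged alpha-DG that lacks glycosylation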
CSN inh: CSN deneddylation inhibition | Q92905 | Purified CSN, SCF-Nedd8-OG deneddylation, fluorescence polarization | inhibition, % at 12.5 µM | hit rate 0.38% among 360,000;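 active means pattern-corrected inhibition above about 35%, with an unprinted fluorescence ratio check between 0.5 and 1.5, limit read from the data, passing the limit was not always enough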;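 further: 0% = enzyme with substrate and 100% = substrate without enzyme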
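Detection – fluorescence polarization · System – HEK293T-derived human Csn5 enzyme · Controls – substrate-only high control, full reaction low control · Timing – 90 min, room temperature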
Numbers without * were called inactive; / = no result given. Hits are enriched below; roughly 1.5% of the tested compounds scored in any of these assays.

SMILES | HNF4A DNA FP | Rev-erbA mod | aDG glyco up | CSN inh
O=C(N/N=C/c1ccc([N+](=O)[O-])o1)c1ccc2c(c1)OCO2 | 2.9 | 0.0 | 10.4* | 8.8
COc1ccc(-c2ccc3c(c2)S(=O)(=O)c2cccc(C(=O)N4CCN(c5c(Cl)cncc5Cl)CC4)c2C3=O)cc1OC | 42.2* | 0.8 | -0.9 | 21.0
C=CS(=O)(=O)N(Cc1nnn(Cc2ccccc2)c1Br)[C@@H](CC(C)C)C(=O)OC | / | -6.1 | / | /
CC(C)(C)c1ccc(Oc2ccc(N)cn2)cc1 | 64.3* | -2.5 | -0.2 | -78.2
Nc1c(C(=O)c2ccc(Cl)cc2)sc2nsc(SCCN3CCOCC3)c12 | 55.4 | -1.6 | 1.0 | 37.6*
Cc1csc(NC(=O)c2cc(-c3ccco3)nc3ccccc23)n1 | -38.0 | -30.1 | -0.2 | 45.8*
COc1ccc(NC(=S)N(CCN(C)C)C(C)c2ccncc2)cc1Cl (stereo not drawn) | 43.5* | -3.6 | 0.6 | 2.6
COc1ccccc1Cc1c(-c2ccc(C#N)cc2)nc2c(Cl)cc(C(F)(F)F)cn12 | 60.8 | / | -0.1 | 45.7*
CCOc1cc(-c2cc(-c3ccccc3)nc(N)c2C#N)ccc1O | 28.4* | 4.2 | 0.1 | 1.4
COc1ccc(-c2cc(-c3ccc(Cl)cc3)c(C#N)c(SCC(=O)O)n2)cc1 | -5.7 | -10.3 | -0.3 | 41.5*
O=C(N/N=C/c1c(O)ccc2ccccc12)c1ccc(CO)nc1 | 42.3* | -5.2 | 0.3 | 28.8
Nc1c(C(=O)c2ccccc2)sc2nsc(SCCN3CCCC3)c12 | 37.9* | -1.5 | 0.3 | 24.9
CCOc1ccccc1C(=O)Nc1ccc(-n2nncc2C(C)(C)C)cc1 | 70.2* | 3.5 | 0.3 | -5.8
COC(=O)[C@]1(CNC(C)=O)CC(=O)N(Cc2ccc(Cl)cc2)[C@@H]1c1ccc(OC)cc1 | / | 6.3 | / | /
CCc1nc(SCC(=O)NCC2CCCO2)c2oc3ccccc3c2n1 (stereo not drawn) | 2.9 | 1.2 | 0.0 | 2.8
CC1(C)C2CC[C@]3(C)C(C(=O)C=C4[C@@H]5C[C@@](C)(C(=O)O)CC[C@]5(C)CC[C@]43C)[C@@]2(C)CC[C@@H]1OC(=O)CCC(=O)O (stereo partly drawn) | / | 1.5 | / | /
C#CCN1CC(N(C)CCOC(=O)c2cc(C)cc(C)c2)CS1(=O)=O (stereo not drawn) | / | -0.5 | / | /
COC(=O)[C@]12C[C@H](CC(=O)NCCCN3CCCC3=O)C(=O)N(Cc3cccc4ccccc34)C1=C[C@H](C(C)(C)C)O[C@@H]2C | / | 3.0 | / | /
COCc1cc(C)nc2sc(C(=O)Nc3ccccc3F)c(N)c12 | -1.8 | 2.3 | 0.4 | 0.3
CC(C)[C@H]1COc2c3ccccc3nn21 | / | 1.0 | / | /
COCCN(C(=O)c1cc(-c2ccco2)nc2ccccc12)c1c(N)n(Cc2ccccc2)c(=O)[nH]c1=O | -19.5 | -24.1 | -0.5 | 37.2*
CN1\C(=C/C=C/C=C/C=[N+](C)C)C(C)(C)c2ccccc21 | 101.6* | -17.4 | 0.9 | 120.2
CC(/C=C/c1ccc(N(C)C)cc1)=N\N=C1\NC(=O)CC(C(=O)Nc2ccccc2)S1 (stereo not drawn) | 33.8* | -1.1 | -0.2 | 5.7
COc1cc(/C=C(\C#N)c2nc3ccccc3s2)ccc1OCC(=O)Nc1ccccc1 | 33.0* | / | -0.3 | 39.7*
CC(=O)[C@@]12O[C@](C)(c3ccccc3)O[C@@H]1CC1C3CCC4=CC(=O)CC[C@]4(C)C3CC[C@@]12C (stereo partly drawn) | / | 2.2 | / | /
SMILES | HNF4A DNA FP | Rev-erbA mod | aDG glyco up | CSN inh
COc1cccc(/C=N/Nc2ncnc3c2[nH]c2ccc(C)cc23)c1OC | 51.5* | -11.5 | -0.1 | 67.8*
CC(CCN1CCC(C(O)(c2ccccc2)c2ccccc2)CC1)Oc1cccc(C(F)(F)F)c1 (stereo not drawn) | / | -6.1 | / | /
Oc1ccc(Cl)cc1-c1cc(-c2ccco2)[nH]n1 | 2.5 | 2.2 | -0.4 | 44.9*
Cc1ccc(NS(=O)(=O)c2ccc(C(=O)N3CCN(c4ccccn4)CC3)cc2)cc1 | 2.4 | -1.9 | 6.3* | -4.2
Cc1cccc(NC(=O)C2CCCCN2S(=O)(=O)c2ccccc2)c1C (stereo not drawn) | 0.5 | -3.8 | 0.2 | 1.8
NC(=O)c1ccc(NC(=O)COC(=O)/C=C/c2ccc(Br)o2)cc1 | -22.1 | -23.8 | -0.1 | 48.2*
C[C@H]1CN([C@@H](C)CO)C(=O)Cc2cc(NC(=O)CCC(F)(F)F)ccc2O[C@H]1CN(C)Cc1ccc(C(F)(F)F)cc1 | 2.8 | -0.2 | 0.5 | -1.7
COC(=O)[C@]12C[C@H](CC(=O)N3CCN(C(=O)C4CC4)CC3)C(=O)N(CCc3ccc(OC)c(OC)c3)C1=C[C@H](C(C)(C)C)O[C@@H]2C | / | 6.2 | / | /
Cn1cccc1/C=C1/SC(=S)N(CC(=O)O)C1=O | 80.7* | 13.1 | -0.1 | 50.1*
COC(=O)[C@H](CC(C)C)N(CCc1cn(Cc2ccc(C)cc2)nn1)S(=O)(=O)c1ccc(F)cc1Br | / | -1.2 | / | /
CCCCCOc1ccc(/C=N/NC(=O)CSc2nnc(-c3ccc(OC)cc3)n2-c2ccc(C)cc2)cc1 | / | -12.4 | / | /
COc1ccccc1-[n+]1c(C)cc(/C=C2\Sc3ccccc3N2C)cc1C | 54.6* | 16.1 | 0.9 | 21.5
Cc1ccc(C(=O)N=c2sccn2C)cc1S(=O)(=O)N1CCOCC1 | 37.3* | -0.5 | -0.2 | -0.4
CC(C)(C)NC(=O)c1nn2c(C(F)(F)F)cc(-c3ccccc3)nc2c1Br | -2.8 | -2.6 | 0.1 | -4.5
COc1ccc(N/N=C(/C)c2cnnc(-c3ccccc3)n2)cc1 | 46.2* | -11.0 | -0.1 | 26.2
COc1ccccc1Cc1c(-c2ccccc2)nc2c(C)cc(Br)cn12 | 9.1 | -3.4 | -0.2 | 96.7*
Cc1ccc(-c2cc(C(F)(F)F)c(C#N)c(SCC(=O)O)n2)cc1 | 1.7 | -1.5 | -0.8 | -1.4
COc1ccccc1Cc1c(-c2ccccc2)nc2c3ccccc3ccn12 | / | -0.5 | / | /
CC(C)C[C@H]1COc2cccc(N3CCSCC3)c2S(=O)(=O)N1C | / | 5.8 | / | /
CC(=O)Nc1ccc(C(/C=C/c2ccccc2)Cc2ccccc2)cc1 (stereo not drawn) | / | -1.2 | / | /
COC(=O)[C@]12C[C@H](CC(=O)NCCC(C)C)C(=O)N(Cc3cccc4ccccc34)C1=C[C@H](C(C)C)O[C@@H]2C1CC1 | / | -0.9 | / | /
COc1ccc2c(c1)CCCN2C(=O)C1CCCN(S(=O)(=O)c2ccc(C(C)(C)C)cc2)C1 (stereo not drawn) | / | -0.2 | / | /
CN(CCCOC(=O)c1occ2ccccc12)C1CN(Cc2cn(Cc3ccccc3Cl)nn2)S(=O)(=O)C1 (stereo not drawn) | / | 2.7 | / | /
CCc1ccc(-n2c(O)c(C=NCCN(CC)CC)c(=O)[nH]c2=O)cc1 | 14.4 | 0.2 | -0.1 | 35.2*
COc1cccc(C=C2SC(=S)N(Cc3ccco3)C2=O)c1OC | / | -12.8 | / | /
COC(=O)[C@]12C[C@H](CC(=O)N3CCOCC3)C(=O)N(Cc3ccco3)C1=C[C@H](C(C)(C)C)O[C@@H]2C | / | -4.2 | / | /
NNC(=O)COc1ccc(F)cc1 | 32.1* | -0.4 | 0.6 | -1.5
